From paper PMC3576184 (Oncology Letters, 2012)
“Also recorded” adds a separate entry of the source. Marks after values point to notes of the source that are not given here.

Experiments:
[1] = tested on: vascular smooth muscle cells; settings: via inhibition of Ras/MAPK signal pathway; cited from earlier work
rat neutrophils = settings: through suppression of Akt and PLD activation; cited from earlier work
[2] = Safety evaluation in BALB/c mice; type: in vivo; settings: for BUN (blood urea nitrogen) / Body weight / Liver weight / Spleen weight / sGOT (serum glutamic-oxaloacetic transaminase) / sGPT (serum glutamic-pyruvic transaminase) / ALB (albumin) / LDH (lactate dehydrogenase) / PRO (total protein): mean ± SD, n=6; for ALB (albumin) / LDH (lactate dehydrogenase) / PRO (total protein): blood
Method in brief: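 30 BALB/c mice in five groups received i.v. PBS, 2-glycofurol solvent, or test compound at 5, 50 or 100 mg/kg/day for 7 days. Mice were killed with CO2 at day 7. Body, liver and spleen weights were recorded. Blood was assayed for LDH, albumin, total protein, sGPT, sGOT and BUN. Spleen and liver went to histopathology. Groups were compared with controls by Student's t-test.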

[3] = Cytotoxicity on normal human PBMCs; type: cell-based; settings: normal human peripheral blood mononuclear cells (PBMCs)
HL-60 cells = settings: cited from earlier work
WEHI-3 cell allograft = test: BALB/c mouse WEHI-3 allograft leukemia model; type: in vivo, BALB/c mice
Method in brief: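 30 BALB/c mice (6 weeks, 22–25 g) in five groups: 2-glycofurol vehicle; 1×10^7 WEHI-3 cells i.v.; test compound 100 mg/kg/day i.v. for 7 days; cells plus compound; or cells, then compound for 7 days. Weighed every 7 days; killed with CO2 at day 28, spleen and liver weighed. Blood leukocytes were red-cell-lysed, stained, and read by flow cytometry for surface markers including CD11b and CD45.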

WEHI-3 cells = test: MTT viability assay in WEHI-3 cells; type: cell-based, murine
Method in brief: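 WEHI-3 murine myelomonocytic cells were grown in RPMI-1640 with 10% FBS, 2 mM L-glutamine, penicillin and streptomycin at 37°C, 5% CO2. About 2×10^4 cells/well were plated for 24 h. Test compound in DMSO was added at final 0.78–25 μM, with 0.1% DMSO as control. After 24 h, viability was read by MTT across three separate experiments.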

[4] = 5 mg/kg i.v. once daily for 7 days
[5] = 50 mg/kg i.v. once daily for 7 days
[6] = 100 mg/kg i.v. once daily for 7 days
[7] = 100 mg/kg, flow cytometry, vs leukemia group

SMILES: O=Cc1ccccc1OCc1ccccc1 [2-benzyloxybenzaldehyde]
- effect on cell proliferation [1]: exhibited antiproliferative effects
- superoxide anion generation (rat neutrophils): inhibits superoxide anion generation

SMILES: COc1cccc(COc2ccccc2C=O)c1 [CCY-1a-E2, 2-[(3-methoxybenzyl)oxy]benzaldehyde]
- BUN (blood urea nitrogen) [2, 4]: 30.33 ± 5.02 mg/dL
- Body weight [2, 4]: 28.42±1.13^a g
- Liver weight [2, 4]: 4.42±0.47 g/100 g body weight
- Spleen weight [2, 4]: 0.35±0.06 g/100 g body weight
- sGOT (serum glutamic-oxaloacetic transaminase) [2, 4]: 105.83±22.16 U/l
- sGPT (serum glutamic-pyruvic transaminase) [2, 4]: 41.83±8.94 U/l
- BUN (blood urea nitrogen) [2, 5]: 26.17 ± 2.42 mg/dL
- Body weight [2, 5]: 28.88±1.52^a g
- Liver weight [2, 5]: 4.18±0.33 g/100 g body weight
- Spleen weight [2, 5]: 0.31±0.06 g/100 g body weight
- sGOT (serum glutamic-oxaloacetic transaminase) [2, 5]: 79.98±26.10 U/l
- sGPT (serum glutamic-pyruvic transaminase) [2, 5]: 43.92±16.02 U/l
- BUN (blood urea nitrogen) [2, 6]: 28.92 ± 2.20 mg/dL
- Body weight [2, 6]: 28.90±0.51^a g
- Liver weight [2, 6]: 4.17±0.26 g/100 g body weight
- Spleen weight [2, 6]: 0.37±0.04 g/100 g body weight
- sGOT (serum glutamic-oxaloacetic transaminase) [2, 6]: 115.12±15.08 U/l
- sGPT (serum glutamic-pyruvic transaminase) [2, 6]: 41.83±10.02 U/l
- sGPT and sGOT levels vs normal range ([2]; 5, 50 and 100 mg/kg i.v. for 7 days): within the normal value range
- histopathology of spleen and liver ([2]; 5, 50 and 100 mg/kg, vs vehicle-treated controls, data not shown): No significant microscopic aberrations
- ALB (albumin) [2, 4]: 1.58 ± 0.38 g/dL
- LDH (lactate dehydrogenase) [2, 4]: 298.00±62.22 U/l
- PRO (total protein) [2, 4]: 3.68 ± 0.60 g/dL
- ALB (albumin) [2, 5]: 1.73 ± 0.26 g/dL
- LDH (lactate dehydrogenase) [2, 5]: 244.83±46.99 U/l
- PRO (total protein) [2, 5]: 4.06 ± 0.58 g/dL
- ALB (albumin) [2, 6]: 1.84 ± 0.13 g/dL
- LDH (lactate dehydrogenase) [2, 6]: 270.83±42.09 U/l
- PRO (total protein) [2, 6]: 4.77 ± 0.46 g/dL
- IC50 [3]: > 20 µM
- apoptosis (HL-60 cells): induced cell apoptosis
- cell cycle effect (HL-60 cells): induced G2/M phase arrest
- percentage of viable cells (HL-60 cells): decreased the percentage of viable cells
- level of CD11b on leukocytes (WEHI-3 cell allograft; [7]): significantly decreased
- level of CD45 on leukocytes (WEHI-3 cell allograft; [7]): significantly decreased
- Liver weight (WEHI-3 cell allograft; 100 mg/kg/day i.v. 7 days, day 28): significantly different; also recorded: inhibited the spleen and liver growth
- body weight vs control mice (WEHI-3 cell allograft; CCY-1a-E2 100 mg/kg group (no WEHI-3 cells), i.v. 7 days, up to day 28): not significantly decreased
- infiltration of immature myeloblastic cells into the splenic red pulp (histopathology) (WEHI-3 cell allograft; treated leukemic mice vs untreated leukemia group, data not shown): eliminated
- IC50 (WEHI-3 cells; Mus musculus, WEHI-3, 24 h, read-out: IC50 (cell viability, MTT)): 5 µM
- percentage of viable cells (WEHI-3 cells; WEHI-3 cells, 0.78-25 μM, 24 h, MTT): decreased the percentage of viable cells in a concentration-dependent manner
